Data set [1] concerns the target T1, CYP1B1 (Homo sapiens, UniProt Q16678).
T1 sequence (Q16678 whole entry): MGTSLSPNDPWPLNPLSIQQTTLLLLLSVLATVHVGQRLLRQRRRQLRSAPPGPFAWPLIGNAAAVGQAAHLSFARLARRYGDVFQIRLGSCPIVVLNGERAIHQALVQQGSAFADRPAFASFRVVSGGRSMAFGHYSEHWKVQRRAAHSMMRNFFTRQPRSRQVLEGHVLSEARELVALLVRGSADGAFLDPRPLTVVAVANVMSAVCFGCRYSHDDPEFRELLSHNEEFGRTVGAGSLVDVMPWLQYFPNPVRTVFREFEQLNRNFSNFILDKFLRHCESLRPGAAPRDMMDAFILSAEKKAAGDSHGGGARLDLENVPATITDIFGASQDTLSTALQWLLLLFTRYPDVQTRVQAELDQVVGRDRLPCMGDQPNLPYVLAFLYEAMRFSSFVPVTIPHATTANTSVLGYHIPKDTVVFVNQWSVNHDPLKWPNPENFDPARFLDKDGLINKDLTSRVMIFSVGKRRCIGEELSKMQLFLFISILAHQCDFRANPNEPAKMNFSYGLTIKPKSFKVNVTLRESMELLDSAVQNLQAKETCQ
Briefly: Inhibition of recombinant human CYP1B1 expressed in supersomes coexpressing P450 reductase at 0.3 uM using 7-ethyl-O-resorufin as substrate after 45 mins in presence of NADPH by fluorescence assay relative to control. The note with it: probe 7-ethyl-O-resorufin.

Another data set concerns the target T2, Cytochrome P450 1B1 (Homo sapiens, UniProt Q16678).
T2 sequence (Q16678 whole entry): T1 sequence (Q16678 whole entry)
Description: Inhibition of recombinant human CYP1B1 expressed in supersomes coexpressing P450 reductase using 7-ethyl-O-resorufin as substrate after 45 mins in presence of NADPH by fluorescence assay.

For data set [2], the target named is T1, CYP1B1. Briefly: Potency index, ratio of alpha-naphthoflavone IC50 to compound IC50 for inhibition of recombinant human CYP1B1 expressed in supersomes coexpressing P450 reductase. The note with it: read-out: Ratio IC50. In outline: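 EROD assay on recombinant human CYP1B1 with NADPH as cofactor. Resorufin ethyl ether is the substrate, and conversion to resorufin is read by fluorescence.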

Data set [3] is described as follows: Drug uptake in rat plasma at 2 mg/kg, sc administered as single dose measured at 2 hrs post dose by LC-MS analysis. The format is ADME, organism-based. In outline: (§1)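 Rats given one subcutaneous injection of the 17β-alcohol parent at 2.0 mg/kg (0.66 mg in PG:DMSO 92:8). Plasma levels of the parent and of its 17-keto metabolite were followed over time. AUC (ng.h/mL) was calculated for each species and for the two combined.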

A short description of data set [4]: Drug metabolism in rat plasma assessed as 2-(3-pyridinyl)-3-hydroxy-estra-1,3,5(10)-trien-17-one formation at 2 mg/kg, sc administered as single dose measured at 2 hrs post dose by LC-MS analysis. The data set is classed as ADME, organism-based. As to conditions: in vivo. In outline: as §1
Data set [5] is described as follows: AUC (0 to 24 hrs) in rat plasma at 2 mg/kg, sc administered as single dose measured at 2 hrs post dose by LC-MS analysis. The data set is classed as ADME, organism-based. On the set-up: time < 24 hr, dose 2 mg/kg, route subcutaneous. In outline: as §1
A further data set concerns Rattus norvegicus. Description: AUC (0 to 24 hrs) in rat plasma assessed as 2-(3-pyridinyl)-3-hydroxy-estra-1,3,5(10)-trien-17-one level at 2 mg/kg, sc administered as single dose measured at 2 hrs post dose by LC-MS analysis. The format is ADME, organism-based. On the set-up: dose 2 mg/kg, time < 24 hr, route subcutaneous. As to conditions: in vivo. In outline:
as §1

From ChEMBL document CHEMBL4130563, “Structure-Based Design and Synthesis of New Estrane-Pyridine Derivatives as Cytochrome P450 (CYP) 1B1 Inhibitors” (ACS Med Chem Lett, 2017) come the findings set out here.

Turning to `C[C@]12CC[C@@H]3c4ccc(S)cc4CC[C@H]3[C@@H]1CCC2=O`, the inhibition – broadly, the drop in the measured response relative to a control, in per cent – at 0.75 h, 0.3 µM at CYP1B1 [1] came to 13.3%.
Same read-out and setting: with `C[C@]12CC[C@@H]3c4ccc(-c5cccnc5)cc4CC[C@H]3[C@@H]1CC[C@@H]2O` the figure was 19.6%.
Still for that read-out and setting: with `C[C@]12CC[C@@H]3c4ccc(O)c(-c5ccncc5)c4CC[C@H]3[C@@H]1CC[C@@H]2O` the figure was 20.9%.
`C[C@]12CC[C@@H]3c4cc(-c5cccnc5)c(O)cc4CC[C@H]3[C@@H]1CC[C@@H]2O`: the inhibition at 0.75 h, 0.3 µM at CYP1B1 [1] turned out to be 85.4%. At Cytochrome P450 1B1, the IC50 (as a rule, the point on the concentration scale where inhibition reaches its midpoint) came out at 11 nM. Further, at CYP1B1 [2], the selectivity ratio is 7.5. The compound also showed a concentration at 2 h in data set [3] of 4 ng/mL. Further, the Drug metabolism in data set [4] was 7 ng/mL. Besides, the AUC(0-t) (commonly exposure summed from dosing to a finite time, without extrapolation to infinity) at 24 h in data set [5] is 12.8 ng·h/mL. In addition, the AUC (usually concentration integrated over time) in the data set with Rattus norvegicus amounted to 33.2 ng·h/mL.
With `C[C@]12CC[C@@H]3c4ccc(-c5cccnc5)cc4CC[C@H]3[C@@H]1CCC2=O`, at CYP1B1 [1], the inhibition at 0.75 h, 0.3 µM was 28.2%.
`C[C@]12CC[C@@H]3c4ccc(O)c(-c5cccnc5)c4CC[C@H]3[C@@H]1CCC2=O`: the inhibition at 0.75 h, 0.3 µM at CYP1B1 [1] worked out at 14%.
On to `C[C@]12CC[C@@H]3c4cc(-c5cccnc5)c(O)cc4CC[C@H]3[C@@H]1CCC2=O`, for which, on CYP1B1 [1], the inhibition at 0.75 h, 0.3 µM was 37.8%. Moreover, the IC50 on Cytochrome P450 1B1 was determined as 63 nM.
Regarding `C[C@]12CC[C@@H]3c4ccc(-c5ccncc5)cc4CC[C@H]3[C@@H]1CCC2=O`, the inhibition at 0.75 h, 0.3 µM at CYP1B1 [1] is 6.1%.
Same read-out and setting: with `C[C@]12CC[C@@H]3c4ccc(O)c(-c5ccncc5)c4CC[C@H]3[C@@H]1CCC2=O` the figure was 16.9%; with `C[C@]12CC[C@@H]3c4ccc(O)c(-c5cccnc5)c4CC[C@H]3[C@@H]1CC[C@@H]2O`, 28.9%.
As to `C[C@]12CC[C@@H]3c4cc(-c5ccncc5)c(O)cc4CC[C@H]3[C@@H]1CC[C@@H]2O`, the inhibition at 0.75 h, 0.3 µM on CYP1B1 [1] was 87.4%. For the same compound, on Cytochrome P450 1B1, the IC50 turned out to be 32 nM. Moreover, at CYP1B1 [2], the selectivity ratio worked out at 2.5.
For the compound `C[C@]12CC[C@@H]3c4cc(-c5ccncc5)c(O)cc4CC[C@H]3[C@@H]1CCC2=O`, the inhibition at 0.75 h, 0.3 µM at CYP1B1 [1] was found to be 21.3%. The IC50 at Cytochrome P450 1B1 stood at 120 nM.
Regarding `C[C@]12CC[C@@H]3c4ccc(-c5ccncc5)cc4CC[C@H]3[C@@H]1CC[C@@H]2O`, at CYP1B1 [1], the inhibition at 0.75 h, 0.3 µM stood at 19.5%.
For `O=c1cc(-c2ccccc2)oc2c1ccc1ccccc12` [ALPHA-NAPHTHOFLAVONE], the inhibition at 0.75 h, 0.3 µM on CYP1B1 [1] was 94%.
On the same count and under the same terms, then `C[C@]12CC[C@@H]3c4ccc(O)cc4CC[C@H]3[C@@H]1CC[C@@H]2O` [ESTRADIOL], with 12.4%.
